Data taken from ChEMBL document CHEMBL1154678, “beta-Lactams derived from a carbapenem chiron are selective inhibitors of human fatty acid amide hydrolase versus human monoacylglycerol lipase” (J Med Chem, 2009).

Assays:
[1] = target: T1, Fatty-acid amide hydrolase 1 (Homo sapiens, UniProt O00519); test: Inhibition of human recombinant FAAH using [3H]anandamide by competitive hydrolysis assay
T1 sequence (O00519 whole entry): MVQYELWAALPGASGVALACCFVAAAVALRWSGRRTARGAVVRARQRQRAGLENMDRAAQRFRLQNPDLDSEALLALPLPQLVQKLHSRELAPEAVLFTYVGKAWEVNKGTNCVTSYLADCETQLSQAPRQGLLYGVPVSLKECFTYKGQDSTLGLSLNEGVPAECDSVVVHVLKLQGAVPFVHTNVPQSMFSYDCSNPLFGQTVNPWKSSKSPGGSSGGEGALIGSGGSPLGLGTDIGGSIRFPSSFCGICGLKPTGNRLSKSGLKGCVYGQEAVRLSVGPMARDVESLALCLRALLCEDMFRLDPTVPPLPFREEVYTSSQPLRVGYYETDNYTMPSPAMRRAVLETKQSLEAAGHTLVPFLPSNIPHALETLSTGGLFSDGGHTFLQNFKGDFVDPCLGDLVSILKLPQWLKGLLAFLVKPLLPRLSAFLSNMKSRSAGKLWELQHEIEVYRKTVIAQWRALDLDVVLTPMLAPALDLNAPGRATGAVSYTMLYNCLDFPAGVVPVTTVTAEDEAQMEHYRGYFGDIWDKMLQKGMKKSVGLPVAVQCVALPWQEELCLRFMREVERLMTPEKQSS
Procedure, shortened: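 Compounds were added in DMSO, with DMSO alone as control, plus [3H]-AEA at 2 μM final, 37 °C for 10 min. The reaction was stopped on ice with cold chloroform/methanol (1:1), and the aqueous phase was counted by LSC with the buffer-only blank subtracted. IC50 is the mean of three independent experiments.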

[2] = target: T2, Monoglyceride lipase (Homo sapiens) (UniProt Q99685); test: Inhibition of human recombinant MGL using 2-oleoylglycerol at 100 uM by competitive hydrolysis assay
T2 sequence (whole entry): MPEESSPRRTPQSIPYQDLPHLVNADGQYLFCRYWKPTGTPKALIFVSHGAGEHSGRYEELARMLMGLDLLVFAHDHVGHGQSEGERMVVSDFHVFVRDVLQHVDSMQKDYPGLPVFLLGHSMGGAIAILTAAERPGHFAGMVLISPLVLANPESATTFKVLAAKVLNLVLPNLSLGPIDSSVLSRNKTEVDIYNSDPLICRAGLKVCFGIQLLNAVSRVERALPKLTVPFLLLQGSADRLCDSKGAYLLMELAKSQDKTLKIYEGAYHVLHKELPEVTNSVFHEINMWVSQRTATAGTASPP

[3] = target: T2, Monoglyceride lipase (Homo sapiens); test: Inhibition of human recombinant MGL using 2-oleoylglycerol at 1 uM by competitive hydrolysis assay
Monoglyceride lipase = target: T3, Monoglyceride lipase (Homo sapiens, UniProt Q99685); test: Inhibition of human recombinant MGL using 2-oleoylglycerol by competitive hydrolysis assay
T3 sequence (Q99685 whole entry): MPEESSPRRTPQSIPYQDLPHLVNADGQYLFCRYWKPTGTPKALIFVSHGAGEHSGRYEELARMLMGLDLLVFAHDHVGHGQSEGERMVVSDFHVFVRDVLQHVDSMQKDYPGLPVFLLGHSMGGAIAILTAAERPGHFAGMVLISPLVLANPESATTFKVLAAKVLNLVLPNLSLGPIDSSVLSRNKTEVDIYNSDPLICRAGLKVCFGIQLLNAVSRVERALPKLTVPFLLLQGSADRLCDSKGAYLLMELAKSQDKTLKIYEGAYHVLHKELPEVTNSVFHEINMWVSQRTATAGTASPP
Procedure, shortened: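 Compounds were added in DMSO, with DMSO as control, plus [3H]-2-oleoylglycerol at 2 μM final, 37 °C for 10 min. Ice-cold chloroform/methanol (1:1) quench, and the methanol/buffer phase was counted by LSC with the blank subtracted. Results are means of three independent assays.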

[4] = substrate: C=CCCC(=O)N1C[C@@H]([C@@H](C)OC(=O)CCCc2ccccc2)C1=O; test: Hydrolytic activity of human recombinant FAAH at 45 nM by liquid scintillation counting
[5] = substrate: C=CCCC(=O)N1C[C@@H]([C@@H](C)OC(=O)CCCc2ccccc2)C1=O; test: Hydrolytic activity of human recombinant FAAH at 15 nM by liquid scintillation counting

Molecule | IC50 [1] [nM] | inhibition [2] [%] | inhibition [3] [%] | IC50 (Monoglyceride lipase) [nM] | IC50 (Monoglyceride lipase; read-out: IC50) [nM] | Vmax [4] [nmol/min/mg] | Vmax [5] [nmol/min/mg]
CC(=O)O[C@@H]1[C@@H]([C@@H](C)OC(=O)Cc2ccc(-c3ccccc3)cc2)C(=O)N1C(=O)CCc1ccccc1 | 826 | 66 | – | – | – | – | –
CC(=O)O[C@@H]1[C@@H]([C@@H](C)OC(=O)CCCc2ccccc2)C(=O)N1C(=O)CCCc1ccccc1 | 3120 | 100 | 0 | – | – | – | –
C[C@@H](OC(=O)CCc1ccccc1)[C@@H]1CN(C(=O)CCc2ccccc2)C1=O | 157 | 100 | 0 | – | – | – | –
C[C@@H](OC(=O)Cc1ccc(-c2ccccc2)cc1)[C@@H]1CN(C(=O)CCc2ccccc2)C1=O | 50 | 31 | – | – | – | – | –
C[C@@H](OC(=O)CCCc1ccccc1)[C@@H]1CN(C(=O)CCc2ccccc2)C1=O | 49 | 100 | 0 | – | – | – | –
CC(=O)O[C@@H]1[C@@H]([C@@H](C)OC(=O)CCCc2ccccc2)C(=O)N1C(=O)CCc1ccccc1 | 960 | 100 | 0 | – | – | – | –
C=CCCCC(=O)O[C@H](C)[C@@H]1CN(C(=O)CCC=C)C1=O | 32 | 8 | – | 4720 | 4720 | – | –
C[C@@H](OC(=O)Cc1ccc(-c2ccccc2)cc1)[C@@H]1CNC1=O | 6500 | 16 | – | – | – | – | –
CC(=O)O[C@@H]1[C@@H]([C@@H](C)O)C(=O)N1C(=O)CCc1ccccc1 | 224000 | 48 | – | – | – | – | –
C=CCCCC(=O)N1C[C@@H]([C@@H](C)OC(=O)CCCc2ccccc2)C1=O | 10 | 85 | – | – | 8510 | – | –
C[C@@H](O)[C@@H]1CN(C(=O)CCc2ccccc2)C1=O | 409000 | 8 | – | – | – | – | –
C[C@@H](OC(=O)Cc1ccc(-c2ccccc2)cc1)[C@@H]1CN(C(=O)CCCCc2ccccc2)C1=O | 236 | 25 | – | – | – | – | –
C[C@@H](OC(=O)CCCCc1ccccc1)[C@@H]1CN(C(=O)CCCc2ccccc2)C1=O | 45 | 59 | – | – | – | – | –
C=CCCC(=O)N1C[C@@H]([C@@H](C)OC(=O)Cc2ccc(-c3ccccc3)cc2)C1=O | 12 | 91 | – | – | 1840 | – | –
C=CCCCC(=O)N1C[C@@H]([C@@H](C)OC(=O)Cc2ccc(-c3ccccc3)cc2)C1=O | 14 | 67 | – | – | 14600 | – | –
C=CCCC(=O)N1C[C@@H]([C@@H](C)O)C1=O | 7900 | 89 | 8 | – | – | – | –
C[C@@H](OC(=O)CCCc1ccccc1)[C@@H]1CN(C(=O)CCCc2ccccc2)C1=O | 30 | 100 | 0 | – | – | – | –
C[C@@H](OC(=O)CCCCc1ccccc1)[C@@H]1CN(C(=O)CCc2ccccc2)C1=O | 91 | 100 | 0 | – | – | – | –
CC(=O)O[C@@H]1[C@@H]([C@@H](C)OC(=O)Cc2ccc(-c3ccccc3)cc2)C(=O)N1C(=O)CCCc1ccccc1 | 708 | 100 | 0 | – | – | – | –
C[C@@H](OC(=O)CCc1ccccc1)[C@@H]1CN(C(=O)CCCc2ccccc2)C1=O | 57 | 54 | – | – | – | – | –
C=CCCC(=O)O[C@H](C)[C@H]1C(=O)N(C(=O)CCC=C)[C@@H]1OC(C)=O | 1900 | 99 | 33 | – | 133000 | – | –
CC(=O)O[C@@H]1[C@@H]([C@@H](C)OC(=O)CCc2ccccc2)C(=O)N1C(=O)CCc1ccccc1 | 2020 | 100 | 0 | – | – | – | –
C[C@@H](OC(=O)CCCc1ccccc1)[C@@H]1CN(C(=O)CCCCc2ccccc2)C1=O | 449 | 39 | – | – | – | – | –
CC(=O)O[C@@H]1[C@@H]([C@@H](C)O)C(=O)N1C(=O)CCCc1ccccc1 | 183000 | 61 | – | – | – | – | –
C=CCCC(=O)N1C(=O)[C@H]([C@@H](C)O)[C@H]1OC(C)=O | 537000 | 16 | – | – | – | – | –
C=CCCC(=O)N1C[C@@H]([C@@H](C)OC(=O)CCCc2ccccc2)C1=O | 5 | 89 | – | – | 4060 | – | –
CC(=O)O[C@@H]1[C@@H]([C@@H](C)OC(=O)CCc2ccccc2)C(=O)N1C(=O)CCCc1ccccc1 | 5120 | 100 | 0 | – | – | – | –
C=CCCC(=O)O[C@H](C)[C@@H]1CN(C(=O)CCC=C)C1=O | 98 | 99 | – | – | 23300 | – | –
C[C@@H](OC(=O)Cc1ccc(-c2ccccc2)cc1)[C@@H]1CN(C(=O)CCCc2ccccc2)C1=O | 32 | 0 | – | – | – | – | –
Fatty-acid amide hydrolase 1 (Homo sapiens), O00519 (protein) MVQYELWAALPGASGVALACCFVAAAVALRWSGRRTARGAVVRARQRQRAGLENMDRAAQRFRLQNPDLDSEALLALPLPQLVQKLHSRELAPEAVLFTYVGKAWEVNKGTNCVTSYLADCETQLSQAPRQGLLYGVPVSLKECFTYKGQDSTLGLSLNEGVPAECDSVVVHVLKLQGAVPFVHTNVPQSMFSYDCSNPLFGQTVNPWKSSKSPGGSSGGEGALIGSGGSPLGLGTDIGGSIRFPSSFCGICGLKPTGNRLSKSGLKGCVYGQEAVRLSVGPMARDVESLALCLRALLCEDMFRLDPTVPPLPFREEVYTSSQPLRVGYYETDNYTMPSPAMRRAVLETKQSLEAAGHTLVPFLPSNIPHALETLSTGGLFSDGGHTFLQNFKGDFVDPCLGDLVSILKLPQWLKGLLAFLVKPLLPRLSAFLSNMKSRSAGKLWELQHEIEVYRKTVIAQWRALDLDVVLTPMLAPALDLNAPGRATGAVSYTMLYNCLDFPAGVVPVTTVTAEDEAQMEHYRGYFGDIWDKMLQKGMKKSVGLPVAVQCVALPWQEELCLRFMREVERLMTPEKQSS | – | – | – | – | – | 11.9 | 12.8
